Screening data deposited in PubChem by The Scripps Research Institute Molecular Screening Center.
An excerpt weighted towards active compounds, which were near 2.4% of everything screened.
NPY-Y1 antag – NPY-Y1 (human) receptor antagonism. actives 1% (n = 200,000). P25929. HEK293-CNG Y1 cells, membrane potential fluorescence; NPY at EC95, then isoproterenol. inhibition, % at 3.6 µM;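 active = inhibition above the campaign mean inhibition of all tested compounds plus 3 SD, cut at about 20% in these data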
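Material: HEK293 Y1/CNG channel cell line | Also added: NPY (25 nM), isoproterenol (1 µM), Ro 20-1724 (25 µM) | Compound: One concentration, 3.6 µM, in 0.4% DMSO | Schedule: 3 h dye uptake, 1 h room-temperature compound, 45 min post-isoproterenol | Signal: Membrane-potential fluorescent dye readout | Read-out: % inhibition of NPY effect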
NPY-Y2 PAM-ag – human NPY-Y2 potentiation or agonism, primary screen | P49146 | AID 1359 | actives 0.45% (n = 220,000) | cells expressing NPY-Y2, potentiator/agonist read-out | activation, % at 3.6 µM; in the data active = activation above about 27%;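 note: cells stimulated with NPY near EC25 plus isoproterenol at EC100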
NPY Y2 blocker – antagonists of human neuropeptide Y receptor Y2; P49146; NPY-Y2 expressing cells, antagonist mode; inhibition, % at 2.7 µM; actives 0.99% (n = 140,000); AID 793
S1P4 antag – human S1P4 receptor antagonism; actives 0.26% (n = 220,000); inhibition, % at 4.98 µM; O95977; S1P4-expressing cells, antagonist mode, reporter read-out; in the data active = inhibition above about 29%
Target sequence (O95977 whole entry, looked up): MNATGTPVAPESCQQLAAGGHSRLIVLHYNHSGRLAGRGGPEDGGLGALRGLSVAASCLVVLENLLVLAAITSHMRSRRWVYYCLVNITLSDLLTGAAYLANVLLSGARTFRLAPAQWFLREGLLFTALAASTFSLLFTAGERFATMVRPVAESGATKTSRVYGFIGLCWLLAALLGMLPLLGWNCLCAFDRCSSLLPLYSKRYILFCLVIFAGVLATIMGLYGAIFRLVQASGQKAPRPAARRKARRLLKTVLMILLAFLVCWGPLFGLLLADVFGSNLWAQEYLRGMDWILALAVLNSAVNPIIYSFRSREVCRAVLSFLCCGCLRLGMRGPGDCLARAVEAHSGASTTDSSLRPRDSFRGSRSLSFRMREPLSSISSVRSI
NPY-Y1 PAM-ag – human NPY-Y1 potentiation or agonism, primary screen; P25929; NPY-Y1 expressing cells, potentiator/agonist activation; activation, % at 3.6 µM; actives 0.37% (n = 220,000); AID 1304; in the data active = activation above about 33%, passing the limit was not always enough;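 note: cells stimulated with NPY at EC10 then isoproterenol at EC100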
S1P4 agonist – human S1P4 receptor agonism. O95977. S1P4-expressing cell line, agonist reporter assay. activation, % at 4.98 µM. actives 0.35% (n = 220,000); in the data active = activation above about 11%
NPY-Y1 ant conf – human NPY-Y1 antagonism, confirmation | shares compounds with NPY-Y1 antag | HEK293-CNG NPY-Y1, membrane potential fluorescence, cAMP; NPY challenge against isoproterenol-raised cAMP | inhibition, % at 3.6 µM | actives 21% (n = 1,200) | AID 1254; in the data active = inhibition above about 20%
NPY-Y2 antag ct – antagonizes human NPY-Y2, counter-screen to NPY-Y1 antagonists; shares compounds with NPY-Y1 antag; HEK293 NPY-Y2 CNG membrane potential fluorescence, antagonism; cells given NPY, then isoproterenol; inhibition, % at 3.6 µM; actives 28% (n = 1,200)
Numbers stand for hits; i = inactive; nt = not tested or not shown; ! = a repeat was not active. Cut-off read from the data, not from the text of the source, unless noted: active = inhibition above about 17%; inactive = the rest.

SMILES | NPY-Y1 antag | NPY-Y2 PAM-ag | NPY Y2 blocker | S1P4 antag | NPY-Y1 PAM-ag | S1P4 agonist | NPY-Y1 ant conf | NPY-Y2 antag ct
O=C(COC(=O)CCc1c[nH]c2ccccc12)Nc1cc([N+](=O)[O-])ccc1Cl | 27 | i | i | i | i | i | i | i
CCN1CC(CNCc2cn(-c3ccc(OC)cc3)nc2-c2ccccc2Cl)CC1=O (configuration not stated) | i | i | nt | i | i | i | nt | nt
COc1cc(C(=O)O/N=C2/C=C(C)C(=O)C=C2C)cc(OC)c1OC | i | i | i | i | i | i | nt | nt
COc1ccc(CNC(=O)COC(=O)c2ccccn2)cc1 | i | i | nt | i | i | i | nt | nt
COc1ccc(C(=O)Nc2cc3c(cc2OC)CCCC3)cc1Br | 29 | i | i | i | i | i | i | i
O=C(O)c1ccc(Cn2c(SCc3cc(=O)n4cc(Br)ccc4n3)nc3ccsc3c2=O)cc1 | i | i | nt | i | i | i | nt | nt
CNCC(C)COc1ccccc1OCc1ccccc1 (configuration not stated) | 21.6 | i | i | i | i | i | i | i
Cc1cc(Nc2ccccc2)nc(NCc2ccccc2)n1 | i | i | i | i | i | i | nt | nt
O=C1CCc2cc(OCCCCc3nnnn3C3CCCCC3)ccc2N1 | 42.8! | i | i | i | i | i | 26.5 | 45.9
COc1ccc(CCN(Cc2ccccn2)C(=S)Nc2ccccc2Cl)cc1OC | 28 | i | nt | i | i | i | i | i
CCC(Sc1ncnc2sc(C)c(C)c12)C(=O)OC (configuration not stated) | 26 | i | i | i | i | i | i | i
COc1ccccc1N(CC(=O)NC1CCCC1)C(=O)c1oc(C(C)(C)C)cc1C | 28.4 | i | nt | i | i | i | 22.2 | i
Cc1cc2cc(C)c(NCCNC(=O)c3cccs3)nc2cc1C | 56.4 | i | nt | i | i | i | 43.0 | 65.4
CCOc1ccc(CNC(=O)c2ccc(Sc3ccc(Cl)cc3)c(NC(C)=O)c2)cc1 | 41 | i | i | i | i | i | 24 | 20
O=C(N1CCN(c2ccccc2)CC1)C1(c2cccs2)CCOCC1 | i | i | i | i | i | i | nt | nt
CCN1C(=O)/C(=c2/s/c(=C3\SC(C)=C(C)N3CC)c(=O)n2CC)N(c2ccccc2)C1=S | i | i | i | i | i | i | nt | nt
CCOc1cc(N2CCOCC2)c(OCC)cc1NC(=O)CN1C(=O)NC2(CCc3ccccc32)C1=O (configuration not stated) | i | i | i | i | i | i | nt | nt
Cc1cc2cc(C)c(NCCNC(=O)c3ccccc3F)nc2cc1C | 31.9 | i | nt | i | i | i | i | 29.4
NNC(=O)Cn1c(-c2nonc2N)nc2ccccc21 | i | i | nt | i | i | i | nt | nt
Cc1nn(C)c(C(=O)Nc2ccc(Cn3cccn3)cc2)c1[N+](=O)[O-] | 25 | i | i | i | i | i | i | i
C=CCn1c(C)cc(C(=O)CSc2nnc(Cc3ccccc3)o2)c1C | 21.1 | i | i | i | i | i | i | i
CC1=CS(=O)(=O)CC1SC(=S)N(C)C1CCS(=O)(=O)C1 (configuration not stated) | i | i | nt | i | i | i | nt | nt
COc1cccc(Cn2c(-c3nonc3N)nc3ccccc32)c1 | 26.3 | i | i | i | i | i | i | i
CNCCCOc1cccc(Oc2ccccc2)c1 | 23 | i | nt | i | i | i | i | i
COc1ccc(COc2cc(-c3cccc(OC)c3)nc3ccc(NC(=O)c4ccc(N(C)C)cc4)cc23)cc1 | 43 | i | i | i | i | i | i | i
COc1ccc(-c2nnc(SCc3ccccc3F)o2)cc1 | 22.0 | i | i | i | i | i | i | i
Nc1ncnc2c1ncn2C1OC(CO)C(O)C1N (configuration not stated) | nt | i | nt | i | i | i | nt | nt
O=C(/C=C/c1ccccc1[N+](=O)[O-])NCc1ccncc1 | i | i | nt | i | i | i | nt | nt
